Test results published in article PMC11364517 (Neuron, 2024).

Key:
GRABNE2m [1] = test: Ligand selectivity of GRABNE2m expressed in HEK293T cells; format: cell-based; conditions: for fluorescence response of GRABNE2m to the ligand: HEK293T cells, trace amines and NE metabolites in full doses (Fig. S2C, S2D)
GRABNE2h [2] = test: Ligand selectivity of GRABNE2h expressed in HEK293T cells; format: cell-based; conditions: for fluorescence response of GRABNE2h to the ligand: HEK293T cells, trace amines and NE metabolites in full doses (Fig. S2C, S2D)
GRABNE2m [3] = conditions: read-out: apparent affinity values (EC50); n = 3
GRABNE2h [4] = conditions: read-out: apparent affinity values (EC50); n = 3
[5] = test system: optogenetically evoked NE release in the LC; test: Fiber photometry in the LC of freely moving TH-Cre mice during optogenetic; format: in vivo; conditions: i.p. injection; GRABNE2m and GRABNE2h
How it was run: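 Mice received hSyn-GRABNE2m or NE2h AAV plus Cre-dependent C1V1-YFP AAV (1 × 10¹³ genomic copies per ml) in the LC at 100 nl/min, 500 nl, under Avertin (500 mg/kg i.p.) or 1.5% isoflurane. LC fibres (105/125 μm) were implanted four weeks later. Photometry used a 473-nm laser, 25 μW at the fibre tip. Test compound was given i.p.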

| SMILES | fluorescence response of GRABNE2m to the ligand (GRABNE2m [1]) | fluorescence response of GRABNE2h to the ligand (GRABNE2h [2]) | also measured |
| --- | --- | --- | --- |
| COc1cc(C(O)CO)ccc1O (stereo not shown) [3-methoxy-4-hydroxyphenylglycol] | not respond | not respond | – |
| NCCc1ccc(O)c(O)c1 [DA, dopamine] | – | – | EC50 (GRABNE2m [3]): 20 µM; EC50 (GRABNE2h [4]): 9 µM |
| Fc1ccc(C(OCCN2CCN(CCCc3ccccc3)CC2)c2ccc(F)cc2)cc1 [GBR-12909] | – | – | effect on decay kinetics of the optogenetically evoked response [5]: no effect |
| NC[C@H](O)c1ccc(O)c(O)c1 [NE, norepinephrine] | – | – | EC50 (GRABNE2m [3]): 0.38 µM; EC50 (GRABNE2h [4]): 0.19 µM |
| CC(=O)OCC[N+](C)(C)C [acetylcholine] | do not respond | do not respond | – |
| Nc1ncnc2c1ncn2[C@@H]1O[C@H](CO)[C@@H](O)[C@H]1O [adenosine] | do not respond | do not respond | – |
| CCc1cc(Cl)c(OC)c(C(=O)NC[C@@H]2CCCN2CC)c1O [eticlopride] | – | – | effect on decay kinetics of the optogenetically evoked response [5]: no effect |
| N[C@@H](CCC(=O)O)C(=O)O [glutamate, L-Glutamic acid] | do not respond | do not respond | – |
| NCCc1c[nH]cn1 [histamine] | do not respond | do not respond | – |
| CC(C)NCC(O)c1ccc(O)c(O)c1 (stereo not shown) [isoprenaline] | do not respond | do not respond | – |
| COc1cc(C(O)CN)ccc1O (stereo not shown) [normetanephrine] | not respond | not respond | – |
| NCC(O)c1ccc(O)cc1 (stereo not shown) [octopamine] | not respond | not respond | – |
| NCCc1ccccc1 [phenethylamine] | not respond | not respond | – |
| NCCc1c[nH]c2ccc(O)cc12 [serotonin] | do not respond | do not respond | – |
| NCCc1ccc(O)cc1 [tyramine] | not respond | not respond | – |
| COc1cc(C(O)C(=O)O)ccc1O (stereo not shown) [vanillylmandelic acid] | not respond | not respond | – |
| COC(=O)[C@@H]1[C@H]2C[C@H]3c4[nH]c5ccccc5c4CCN3C[C@@H]2CC[C@@H]1O [yohimbine] | – | – | block of the NE-induced response of GRABNE2m (GRABNE2m [1]; HEK293T cells (Fig. S2D)): blocked; block of the NE-induced response of GRABNE2h (GRABNE2h [2]; HEK293T cells (Fig. S2D)): blocked |
| NCCCC(=O)O [γ-aminobutyric acid] | do not respond | do not respond | – |
